According to ChEMBL document CHEMBL2406952, “Identification of vitamin d3-based hedgehog pathway inhibitors that incorporate an aromatic a-ring isostere” (ACS Med Chem Lett, 2013):
Calls of active or inactive are those of the source. The calls are words filed in the database; no cut-off is given here.

Columns and labels:
[1] = target: T1, Vitamin D3 receptor (Mus musculus) (UniProt P48281); test: Activation of VDR in mouse C3H10T1/2 cells assessed as upregulation of Cyp24A1 mRNA expression at 5 uM after 24 hrs by RT-PCR analysis relative to DMSO-treated control; type: cell-based; details: C3H 10T1/2
T1 sequence (whole entry): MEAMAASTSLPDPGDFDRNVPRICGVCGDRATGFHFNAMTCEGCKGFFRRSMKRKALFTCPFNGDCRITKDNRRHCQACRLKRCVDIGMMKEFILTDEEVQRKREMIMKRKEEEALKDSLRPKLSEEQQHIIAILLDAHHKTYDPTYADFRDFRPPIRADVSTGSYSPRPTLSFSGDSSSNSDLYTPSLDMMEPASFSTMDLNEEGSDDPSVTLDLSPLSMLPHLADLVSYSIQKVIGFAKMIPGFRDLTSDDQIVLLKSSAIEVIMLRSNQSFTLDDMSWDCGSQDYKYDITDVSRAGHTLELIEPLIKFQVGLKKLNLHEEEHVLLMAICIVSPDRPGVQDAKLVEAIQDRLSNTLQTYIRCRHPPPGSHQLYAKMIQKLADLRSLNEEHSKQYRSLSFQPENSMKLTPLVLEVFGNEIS
Outline: (§1)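 Cyp24A1 mRNA normalized to ActinB and expressed relative to DMSO vehicle (set to 1.0). Cells treated for 24 h at 5 μM (some agents at 1 μM).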

[2] = target: T2, Vitamin D3 receptor (Homo sapiens) (UniProt P11473); test: Binding affinity to human VDR by fluorescence polarization assay
T2 sequence (whole entry): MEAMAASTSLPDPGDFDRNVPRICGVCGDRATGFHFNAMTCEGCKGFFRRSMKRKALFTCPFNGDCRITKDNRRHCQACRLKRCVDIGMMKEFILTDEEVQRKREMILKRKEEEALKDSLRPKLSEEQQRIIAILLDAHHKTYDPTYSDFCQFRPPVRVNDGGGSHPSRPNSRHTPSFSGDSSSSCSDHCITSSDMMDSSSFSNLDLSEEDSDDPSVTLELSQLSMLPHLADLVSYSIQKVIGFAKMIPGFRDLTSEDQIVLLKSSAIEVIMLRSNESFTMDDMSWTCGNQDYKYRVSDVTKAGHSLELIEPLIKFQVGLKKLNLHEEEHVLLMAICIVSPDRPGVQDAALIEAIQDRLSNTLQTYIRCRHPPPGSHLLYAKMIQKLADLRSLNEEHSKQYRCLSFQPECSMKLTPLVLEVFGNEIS
Outline: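 Fluorescence polarization competition kit with full-length human VDR and a tight-binding fluorescent VDR ligand, run per manufacturer's instructions. Compounds tested at 50 and 100 μM, with calcitriol as positive control for binding.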

[3] = Inhibition of Hedgehog signaling in mouse C3H10T1/2 cells assessed as downregulation of Gli1 mRNA expression at 5 uM after 24 hrs by RT-PCR analysis relative to 20(S)-hydroxycholesterol and 22(S)-hydroxycholesterol; type: cell-based; details: C3H 10T1/2
Outline: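 Endogenous Gli1 mRNA measured after 24 h at 5 μM and normalized to ActinB with DMSO vehicle set to 1.0. Cells stimulated with 20(S)-hydroxycholesterol plus 22(S)-hydroxycholesterol (5 μM each) define 100% pathway activity, and the analogue effect is given as % of this level.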

Daoy = test: Downregulation of Gli1 mRNA expression in human DaOY cells at 2.5 uM relative to DMSO-treated control; type: functional
[4] = target: T1, Vitamin D3 receptor (Mus musculus); test: Activation of VDR in mouse ASZ001 cells assessed as upregulation of Cyp24A1 mRNA expression at 5 to 10 uM after 48 hrs by RT-PCR analysis; type: cell-based
Outline: (§2)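 Cells exposed to compound for 48 h; Cyp24A1 mRNA expression measured and expressed relative to DMSO vehicle-treated cells, set as 1.0.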

[5] = Inhibition of Hedgehog signaling in mouse M210B4 cells assessed as downregulation of Gli1 mRNA expression at 10 uM after 24 hrs by RT-PCR analysis relative to 20(S)-hydroxycholesterol and 22(S)-hydroxycholesterol; type: cell-based
Outline: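 M2-10B4 murine bone marrow stromal cells, Hh-responsive, treated for 24 h. Gli1 mRNA normalized to ActinB. Positive control 20(S)-hydroxycholesterol:22(S)-hydroxycholesterol (5 μM each) set as 100% pathway signaling. Values given as % of this level.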

[6] = target: T2, Vitamin D3 receptor (Homo sapiens); test: Activation of VDR in human DaOY cells assessed as upregulation of Cyp24A1 mRNA expression at 5 uM after 48 hrs by RT-PCR analysis relative to DMSO-treated control; type: cell-based
Outline: (§3)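 Cyp24A1 mRNA measured after 48 h exposure to analogue and normalized to ActinB, expressed relative to DMSO vehicle-treated cells (set as 1.0). Single concentrations tested were 2.5, 5 or 10 μM.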

[7] = target: T1, Vitamin D3 receptor (Mus musculus); test: Activation of VDR in mouse M210B4 cells assessed as upregulation of Cyp24A1 mRNA expression at 5 uM after 24 hrs by RT-PCR analysis relative to DMSO-treated control; type: cell-based; outline: as §1
[8] = Inhibition of Hedgehog signaling in mouse M210B4 cells assessed as downregulation of Gli1 mRNA expression after 24 hrs by RT-PCR analysis; type: cell-based; details: M210B4, 24 h
Outline: (§4)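 Oxysterol-stimulated cells (20(S)- plus 22(S)-hydroxycholesterol, 5 μM each) were treated with compound across a dose range for 24 h. Gli1 and Ptch mRNA were normalized to ActinB, and IC50 values were derived. VD3 was dosed up to 10 μM.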

[9] = Inhibition of Hedgehog signaling in mouse C3H10T1/2 cells assessed as downregulation of Ptch mRNA expression after 24 hrs by RT-PCR analysis; type: cell-based; details: for IC50: C3H 10T1/2, 24 h; for inhibition: C3H 10T1/2; outline: as §4
[10] = Inhibition of Hedgehog signaling in mouse ASZ001 cells assessed as downregulation of Gli1 mRNA expression after 48 hrs by RT-PCR analysis; type: cell-based; details: ASZ001, 48 h
Outline: (§5)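 Gli1 mRNA dose-response after 48 h compound incubation, used to derive IC50 (μM). Each value comes from at least two separate experiments, each performed in triplicate.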

[11] = Inhibition of Hedgehog signaling in human DaOY cells assessed as downregulation of Gli1 mRNA expression after 48 hrs by RT-PCR analysis; type: cell-based; outline: as §5
[12] = target: T1, Vitamin D3 receptor (Mus musculus); test: Activation of VDR in mouse ASZ001 cells assessed as upregulation of Cyp24A1 mRNA expression at =< 2.5 uM after 48 hrs by RT-PCR analysis; type: cell-based; outline: as §2
[13] = Inhibition of Hedgehog signaling in mouse M210B4 cells assessed as downregulation of Ptch mRNA expression after 24 hrs by RT-PCR analysis; type: cell-based; details: M210B4, 24 h; outline: as §4
[14] = Inhibition of Hedgehog signaling in mouse C3H10T1/2 cells assessed as downregulation of Gli1 mRNA expression after 24 hrs by RT-PCR analysis; type: cell-based; details: for IC50: C3H 10T1/2, 24 h; for inhibition: C3H 10T1/2; outline: as §4
[15] = Inhibition of Hedgehog signaling in mouse ASZ001 cells assessed as downregulation of Gli1 mRNA expression at 10 uM after 48 hrs by RT-PCR analysis relative to control; values are per cent of control
[16] = target: T1, Vitamin D3 receptor (Mus musculus); test: Activation of VDR in mouse ASZ001 cells assessed as upregulation of Cyp24A1 mRNA expression at 5 uM after 48 hrs by RT-PCR analysis relative to DMSO-treated control; type: cell-based; outline: as §3
[17] = target: T2, Vitamin D3 receptor (Homo sapiens); test: Activation of VDR in human DaOY cells assessed as upregulation of Cyp24A1 mRNA expression at 10 uM after 48 hrs by RT-PCR analysis relative to DMSO-treated control; type: cell-based; outline: as §3
[18] = target: T2, Vitamin D3 receptor (Homo sapiens); test: Activation of VDR in human HT-29 assessed as upregulation of Cyp24A1 mRNA expression after 6 hrs by Northern blotting analysis
[19] = target: T1, Vitamin D3 receptor (Mus musculus); test: Activation of VDR in mouse M210B4 cells assessed as upregulation of Cyp24A1 mRNA expression at 1 uM after 24 hrs by RT-PCR analysis relative to DMSO-treated control; type: cell-based
Outline: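 M2-10B4 murine bone marrow stromal cells treated for 24 h at 1 μM; Cyp24A1 mRNA normalized to ActinB and expressed relative to DMSO vehicle, set to 1.0.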

[20] = target: T2, Vitamin D3 receptor (Homo sapiens); test: Activation of VDR in human DaOY cells assessed as upregulation of Cyp24A1 mRNA expression at 2.5 uM after 48 hrs by RT-PCR analysis relative to DMSO-treated control; type: cell-based; outline: as §2

| Compound | fold change (FC) [1] | Activity [2] | Gli1 mRNA level (% of OHC control) [3] | IC50 [10] | IC50 [11] | other results |
| --- | --- | --- | --- | --- | --- | --- |
| CC(=O)c1cccc(C(=O)O[C@H]2CCC[C@]3(C)[C@@H]([C@H](C)CCCC(C)C)CC[C@@H]23)c1 | 1.6 | > 100 µM | 77.5% |  |  |  |
| Cc1ccc(NC(=O)c2ccc(CN3CCN(C)CC3)cc2)cc1Nc1nccc(-c2cccnc2)n1 [IMATINIB] |  |  |  |  |  | fold change (FC) (Daoy): 0.98 |
| C=C1CC[C@H](O)C/C1=C/C=C1\CCC[C@]2(C)[C@@H]([C@H](C)CCCC(C)C)CC[C@@H]12 [CHOLECALCIFEROL] | 8340 |  | 35.7% | 2.1 µM | > 10 µM | Activity [4]: Active; inhibition [5]: 53%; fold change (FC) [6]: 149; fold change (FC) [7]: 274; IC50 [8]: > 10000 nM; IC50 [9]: 2900 nM; Activity [12]: Active; IC50 [13]: > 10000 nM; IC50 [14]: 4100 nM |
| CC(C)CCC[C@@H](C)[C@H]1CC[C@H]2[C@@H](OC(=O)c3cccc(OCc4ccccc4)c3)CCC[C@]12C | 1 | > 100 µM | 116% |  |  |  |
| CC(C)CCC[C@@H](C)[C@H]1CC[C@H]2[C@@H](O)CCC[C@]12C | 3.6 |  | 46.4% | > 10 µM | > 10 µM | fold change (FC) [6]: 0.8; level, % of control [15]: 65%; fold change (FC) [16]: 2.4; IC50 [9]: 2800 nM; IC50 [14]: 3100 nM |
| CC(C)CCC[C@@H](C)[C@H]1CC[C@H]2[C@@H](OC(=O)c3ccccc3)CCC[C@]12C | 1.2 | > 100 µM | 105% | > 10 µM | > 10 µM | fold change (FC) [16]: 1.1; fold change (FC) [17]: 0.6 |
| CC(C)CCC[C@@H](C)[C@H]1CC[C@H]2[C@@H](OC(=O)c3cccc(O)c3)CCC[C@]12C | 22.2 | > 100 µM | 1.9% | 5.2 µM | 3.7 µM | fold change (FC) [6]: 0.4; Activity [18]: inactive; fold change (FC) [7]: 1.2; IC50 [8]: 1100 nM; fold change (FC) [16]: 1.9; inhibition [9]: Dose-dependent effect; IC50 [9]: 1100 nM; IC50 [13]: 1700 nM; inhibition [14]: Dose-dependent effect; IC50 [14]: 740 nM |
| COc1cccc(C(=O)O[C@H]2CCC[C@]3(C)[C@@H]([C@H](C)CCCC(C)C)CC[C@@H]23)c1 | 1.3 | > 100 µM | 104% |  |  |  |
| CC(C)CCC[C@@H](C)[C@H]1CC[C@H]2[C@@H](OC(=O)c3cccc(N)c3)CCC[C@]12C | 24.3 | > 100 µM | 2.4% | 7.1 µM | 9.2 µM | fold change (FC) [6]: 0.5; fold change (FC) [16]: 2.5; inhibition [9]: Dose-dependent effect; IC50 [9]: 4500 nM; inhibition [14]: Dose-dependent effect; IC50 [14]: 2800 nM |
| COC[C@H]1OC(=O)c2coc3c2[C@@]1(C)C1=C(C3=O)[C@@H]2CCC(=O)[C@@]2(C)C[C@H]1OC(C)=O [WORTMANNIN] |  |  |  |  |  | fold change (FC) (Daoy): 0.92 |
| CC1=C2C[C@H]3[C@@H](CC=C4C[C@@H](O)CC[C@@]43C)[C@@H]2CC[C@]12O[C@@H]1C[C@H](C)CN[C@H]1[C@H]2C [CYCLOPAMINE] |  |  |  | 0.66 µM | 0.16 µM | IC50 [8]: 800 nM; fold change (FC) [16]: 0.8; fold change (FC) [19]: 1.5; IC50 [13]: 430 nM; fold change (FC) [20]: 1 |
| CC(C)CCC[C@@H](C)[C@H]1CC[C@H]2[C@@H](OC(=O)c3cccc(C(=O)O)c3)CCC[C@]12C | 6.7 | > 100 µM | 40% |  |  |  |
| O=C(O)c1cccc(O)c1 | 1.6 | > 100 µM | 92.6% |  |  |  |
| CS(=O)(=O)c1ccc(C(=O)Nc2ccc(Cl)c(-c3ccccn3)c2)c(Cl)c1 [VISMODEGIB] |  |  |  | 0.04 µM | 0.086 µM | IC50 [8]: 200 nM; IC50 [13]: 140 nM |
| O=C(CCCCCCC(=O)Nc1ccccc1)NO [VORINOSTAT] |  |  |  |  |  | fold change (FC) (Daoy): 1.51 |
| CC(C)CCC[C@@H](C)[C@H]1CC[C@H]2[C@@H](OC(=O)c3cccc(Cl)c3)CCC[C@]12C | 1.2 | > 100 µM | 107% |  |  |  |
| CNc1cccc(C(=O)O[C@H]2CCC[C@]3(C)[C@@H]([C@H](C)CCCC(C)C)CC[C@@H]23)c1 | 1.6 | > 100 µM | 97.8% |  |  |  |
